We go through 14 compounds from ChEMBL document CHEMBL4428027, “3-Hydroxypyrimidine-2,4-diones as Selective Active Site Inhibitors of HIV Reverse Transcriptase-Associated RNase H: Design, Synthesis, and Biochemical Evaluations” (J Med Chem, 2016).

pIC50: −log10 of the molar value. Some results are limits rather than exact numbers.

The target of data set [1] is T1, Human immunodeficiency virus type 1 reverse transcriptase (Human immunodeficiency virus 1, UniProt Q72547). Put plainly: Inhibition of RNase H activity of full length recombinant HIV1 reverse transcriptase assessed as reduction in nonspecific internal cleavage using HTS1 substrate. To be noted: read-out: IC50. The method in brief:
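Recombinant p66/p51 RT heterodimer. Fluorescent RNA/DNA duplex substrate HTS-1 measures internal cleavage. IC50 is the mean of at least three independent experiments.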

The target in data set [2] is T1, Human immunodeficiency virus type 1 reverse transcriptase. Nature of the data set: Inhibition of polymerase activity of HIV1 reverse transcriptase using poly(rA)-oligo(dT)16 and [3H]-TTP incubated for 20 mins by liquid scintillation spectrometry. To be noted: for pIC50: read-out: IC50. The method in brief: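 Reaction mix: 10 µM [3H]-TTP, 40 nM poly(rA)-oligo(dT)16, 50 mM Tris-HCl pH 7.4 (37°C), 60 mM KCl, 5 mM MgCl2. Started with 10 nM RT; 20 min at 37°C. Quenched in ice-cold 10% TCA with 20 mM sodium pyrophosphate, then glass-fibre filtered and washed with TCA and ethanol. Label incorporation read by liquid scintillation.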

Data set [3] shares this target. Nature of the data set: Inhibition of RNase H activity of full length recombinant HIV1 reverse transcriptase assessed as reduction in DNA 3'-end cleavage using HTS2 substrate. To be noted: for pIC50: read-out: IC50. A digest of the protocol:
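Recombinant p66/p51 RT heterodimer. Fluorescent RNA/DNA duplex substrate HTS-2 reports DNA 3′-end-directed (polymerase-dependent) cleavage. IC50 is the mean of at least three independent experiments.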

Data set [4] can be described thus: Toxicity against human HeLa P4/R5 cells. The class given is cell-based.
Data set [5] deals with T1, Human immunodeficiency virus type 1 reverse transcriptase. Put plainly: Inhibition of re-constituted HIV1 reverse transcriptase RNase H domain fragment. To be noted: read-out: IC50. A digest of the protocol: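 Secondary check using a catalytically active, isolated HIV RNase H domain fragment (reconstituted) with duplex substrate HTS-1.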
In data set [6] the target is Human immunodeficiency virus type 1 integrase (Human immunodeficiency virus 1, UniProt Q7ZJM1). Put plainly: Inhibition of HIV integrase pre-incubated for 10 mins before addition of oligo-5'-biotin ATGTGGAAAATCTCTAGCA annealed with ACTGCTAGAGATTTTCCACAT 3'-Cy5) substrate.
Data set [7] addresses T1, Human immunodeficiency virus type 1 reverse transcriptase. Put plainly: Inhibition of RNase H activity of full length recombinant HIV1 reverse transcriptase assessed as reduction in RNA 5'-end directed cleavage using HTS3 substrate. The settings on record: read-out: IC50.

Human immunodeficiency virus type 1 integrase, sequence (Q7ZJM1 whole entry): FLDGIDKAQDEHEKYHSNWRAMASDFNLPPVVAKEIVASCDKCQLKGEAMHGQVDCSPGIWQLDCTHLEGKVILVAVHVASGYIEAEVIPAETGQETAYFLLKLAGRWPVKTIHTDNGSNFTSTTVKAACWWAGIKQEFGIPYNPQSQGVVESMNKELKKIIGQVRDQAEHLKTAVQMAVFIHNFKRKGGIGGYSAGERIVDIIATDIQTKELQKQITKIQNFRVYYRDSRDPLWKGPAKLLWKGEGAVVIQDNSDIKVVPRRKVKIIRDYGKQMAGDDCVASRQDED

The term pIC50 denotes the IC50 on a negative log10 scale, so that one unit is a factor of ten. A word on the CC50: it is the concentration at which the toxic effect on the cells reaches its halfway point. On to `COc1ccc(-c2ccccc2Oc2cc(=O)n(O)c(=O)n2C)cc1`, for which the pIC50 in data set [1] was 5.64; in data set [5], 5.19; in data set [6], 6.00; in data set [7], 4.66. In addition, the IC50 result in data set [2] and in data set [3] was “Not Active” throughout. This compound also had a cytotoxic concentration (CC50) in data set [4] of 6 µM.

In the case of `Cn1c(Nc2cccc(-c3cccc(C#N)c3)c2)cc(=O)n(O)c1=O`, the pIC50 in data set [1] is 5.96; in data set [2], 5.30; in data set [3] it was 5.49; in data set [5] it was 6.00; in data set [6], 5.15; in data set [7], 5.39. Also, the CC50 in data set [4] is over 25 µM.

Turning to `COc1cc(OC)cc(-c2ccc(Nc3cc(=O)n(O)c(=O)[nH]3)cc2)c1`, the pIC50 in data set [1] was 6.72; in data set [2], 6.47; in data set [3] it was 6.49; in data set [6], 4.46; in data set [7], 6.60.

With `Cn1c(Nc2cccc(-c3ccccc3)c2)cc(=O)n(O)c1=O`, the negative-log IC50 (pIC50) in data set [1] was 6.07; in data set [3] it was 5.46; in data set [6], 5.66; in data set [7] it was 5.47. Moreover, the IC50 result in data set [2] is on record as “Not Active”.

In the case of `Cn1c(Oc2cccc(-c3cccc(O)c3)c2)cc(=O)n(O)c1=O`, the pIC50 in data set [1] was 6.05; in data set [3] it was 4.92; in data set [6], 5.15; in data set [7] it was 5.37. Moreover, in data set [2], the IC50 result is “Not Active”.

Regarding `Cn1c(Oc2ccc(-c3ccc(O)cc3)cc2)cc(=O)n(O)c1=O`, the negative logarithm of the IC50 (pIC50) in data set [1] was 5.66; in data set [3] it was 4.82; in data set [6], 4.92; in data set [7], 4.96. Also, in data set [2], the IC50 result was “Not Active”.

`Cc1noc(C)c1-c1ccc(Nc2cc(=O)n(O)c(=O)n2C)cc1`: the pIC50 in data set [1] is 5.80; in data set [3], 5.36; in data set [6], 4.60; in data set [7], 5.42. Also, the IC50 entry in data set [2] is recorded as “Not Active”.

As to `COc1ccc(-c2ccc(Nc3cc(=O)n(O)c(=O)n3C)cc2)cc1`, the IC50 entry in data set [2] was “Not Active”. The pIC50 was 5.18 in data set [3], 6.05 in data set [5], 5.36 in data set [6] and 5.30 in data set [7]. Besides, half-maximal cytotoxicity in data set [4] (CC50) was put at 5 µM.

For the compound `COc1ccc(-c2cccc(Nc3cc(=O)n(O)c(=O)[nH]3)c2)c(OC)c1`, the pIC50 in data set [1] is 6.51; in data set [2], 5.49; in data set [3] it was 6.27; in data set [6], 5.92; in data set [7] it was 5.62.

With `Cc1ccc(-c2cccc(Nc3cc(=O)n(O)c(=O)[nH]3)c2)cc1`, the pIC50 in data set [1] was 6.42; in data set [2], 5.51; in data set [3], 6.35; in data set [6] it was 4.36; in data set [7] it was 6.36.

For `COc1ccc(-c2cccc(Nc3cc(=O)n(O)c(=O)n3C)c2)c(OC)c1`, the pIC50 was 6.00 in data set [1]; 5.20 in data set [2]; 5.68 in data set [3]; 5.96 in data set [5]; 5.38 in data set [7]. This compound returned a CC50 in data set [4] of 6 µM.

For the compound `Cc1ccc(-c2ccc(Nc3cc(=O)n(O)c(=O)n3C)cc2)cc1`, the pIC50 in data set [1] is 5.57; in data set [3] it was 5.19; in data set [5] it was 5.72; in data set [7], 5.18. For the same compound, the IC50 result in data set [2] is recorded as “Not Active”. Besides, in data set [4], the cytotoxic concentration (CC50) worked out at 5 µM.

`Cn1c(Nc2cccc(-c3ccc(C#N)cc3)c2)cc(=O)n(O)c1=O`: the negative logarithm of the IC50 (pIC50) was 6.15 in data set [1]; 5.30 in data set [2]; 5.64 in data set [3]; 6.00 in data set [5]; 5.47 in data set [7]. In data set [4], this compound returned a CC50 of 10 µM.

For `COc1cccc(OC)c1-c1cccc(Nc2cc(=O)n(O)c(=O)[nH]2)c1`, the pIC50 in data set [1] was 6.29; in data set [2], 5.77; in data set [3], 6.15; in data set [6] it was 5.89; in data set [7], 6.33.
